The source of these data is ChEMBL document CHEMBL2417414, “Total synthesis and biological evaluation of clavaminol-G and its analogs” (Eur J Med Chem, 2013).

Assay [1] relates to Candida albicans. The assay is described as follows: Antifungal activity against Candida albicans MTCC 3958 after 24 hrs by well diffusion method. The assay is classed as functional. The following applies: MTCC 3958, 24 h. The procedure, abridged: (§1)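 Agar well diffusion on Mueller-Hinton agar seeded with 0.1 mL of suspension at 1.5 × 10^8 CFU/mL (0.5 McFarland). Fluconazole and miconazole served as positive controls, DMSO as negative control. Plates incubated 24 h at 30 °C. MIC taken as the lowest amount giving an inhibition zone; duplicates, mean reported.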
In general terms: A growth-free zone around the sample is the usual read-out of agar diffusion tests.

In assay [2] the test system is Candida albicans. The assay can be described thus: Antifungal activity against Candida albicans MTCC 1637 after 24 hrs by well diffusion method. It counts as functional. As to conditions: MTCC 1637, 24 h; call rule not given here. In short, it runs like this:
as §1

Assay [3] deals with Candida albicans. The assay can be described thus: Antifungal activity against Candida albicans MTCC 183 after 24 hrs by well diffusion method. The assay is classed as functional. The following applies: MTCC 183, 24 h. The procedure, abridged:
as §1

In assay [4] the test system is Candida albicans. The assay is described as follows: Antifungal activity against Candida albicans MTCC 4748 after 24 hrs by well diffusion method. The assay is classed as functional. As to conditions: MTCC 4748, 24 h. The procedure, abridged:
as §1

Assay [5] has as its system Candida albicans. The assay is described as follows: Antifungal activity against Candida albicans MTCC 3017 after 24 hrs by well diffusion method. It counts as functional. The following applies: MTCC 3017, 24 h. In short, it runs like this: as §1
Assay [6] concerns [Candida] aaseri. The assay is described as follows: Antifungal activity against Candida aaseri MTCC 1962 after 24 hrs by well diffusion method. It counts as functional. The following applies: Yamadazyma aaseri, MTCC 1962, 24 h. In short, it runs like this:
(§2)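 MTCC strains spread on Mueller-Hinton agar plates with 0.1 mL of suspension at 1.5 × 10^8 CFU/mL (0.5 McFarland). Neomycin served as the antibacterial control, fluconazole and miconazole as antifungal controls, and DMSO as the negative control. Plates incubated 24 h at 30 °C. MIC was taken as the lowest amount giving an inhibition zone. Duplicates, mean reported.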

Assay [7] relates to Pichia sporocuriosa. The assay can be described thus: Antifungal activity against Issatchenkia hanoiensis MTCC 4755 after 24 hrs by well diffusion method. The assay is classed as functional. The following applies: MTCC 4755, 24 h. In short, it runs like this:
as §2

The subject of assay [8] is Pichia kudriavzevii. The assay is described as follows: Antifungal activity against Issatchenkia orientalis MTCC 3020 after 24 hrs by well diffusion method. It counts as functional. The following applies: MTCC 3020, 24 h. In short, it runs like this: as §2
Assay [9] has as its system Candida albicans. The assay is described as follows: Antifungal activity against Candida albicans MTCC 854 after 24 hrs by well diffusion method. The following applies: MTCC 854, 24 h. It counts as functional. The procedure, abridged:
as §1

Assay [10] relates to Candida parapsilosis. The assay can be described thus: Antifungal activity against Candida parapsilosis MTCC 1744 after 24 hrs by well diffusion method. It counts as functional. The following applies: Lodderomyces parapsilosis, MTCC 1744, 24 h. The procedure, abridged:
as §2

For assay [11], the system named is Candida albicans. The assay can be described thus: Antifungal activity against Candida albicans MTCC 7315 after 24 hrs by well diffusion method. The assay is classed as functional. The following applies: MTCC 7315, 24 h. In short, it runs like this: as §1
The subject of assay [12] is Nakaseomyces glabratus. The assay can be described thus: Antifungal activity against Candida glabrata MTCC 3019 after 24 hrs by well diffusion method. The assay is classed as functional. The following applies: MTCC 3019, 24 h. The procedure, abridged: as §2
Assay [13] concerns Candida albicans. The assay can be described thus: Antifungal activity against Candida albicans MTCC 3018 after 24 hrs by well diffusion method. It counts as functional. The following applies: MTCC 3018, 24 h. In short, it runs like this: as §1
Assay [14] relates to MCF7. The assay is described as follows: Cytotoxicity against human MCF7 cells by MTT assay. The assay is classed as functional, cell-based. The procedure, abridged:
(§3)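 MTT assay on ATCC lines: A549 (CCL-185, alveolar adenocarcinoma), HeLa (CCL-2, cervical), MDA-MB-231 (HTB-26) and MCF7 (HTB-22, breast adenocarcinoma). IC50 calculated from absorbance dose–response curves. Values are the average of two independent experiments.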

The test system of assay [15] is MDA-MB-231. The assay is described as follows: Cytotoxicity against human MDA-MB-231 cells by MTT assay. It counts as functional, cell-based. The procedure, abridged:
as §3

For assay [16], the system named is HeLa. The assay can be described thus: Cytotoxicity against human HeLa cells by MTT assay. It counts as functional, cell-based. In short, it runs like this:
as §3

Assay [17] concerns A549. The assay is described as follows: Cytotoxicity against human A549 cells by MTT assay. The assay is classed as functional, cell-based. The procedure, abridged: as §3
A general note: Formazan colour is commonly taken as a measure of viable cells.

For assay [18], the system named is Raoultella planticola. The assay can be described thus: Antibacterial activity against Klebsiella planticola MTCC 530 after 24 hrs by well diffusion method. The assay is classed as functional. As to conditions: MTCC 530, 24 h. The procedure, abridged: as §2
Assay [19] concerns Staphylococcus aureus. The assay is described as follows: Antibacterial activity against Staphylococcus aureus MLS16 MTCC 2940 after 24 hrs by well diffusion method. The assay is classed as functional. The following applies: MLS16 MTCC 2940, 24 h. In short, it runs like this:
as §2

In assay [20] the test system is Staphylococcus aureus. The assay is described as follows: Antibacterial activity against Staphylococcus aureus MTCC 96 after 24 hrs by well diffusion method. The assay is classed as functional. The following applies: MTCC 96, 24 h. In short, it runs like this:
as §2

Assay [21] concerns Escherichia coli. The assay can be described thus: Antibacterial activity against Escherichia coli MTCC 739 after 24 hrs by well diffusion method. It counts as functional. As to conditions: MTCC 739, 24 h. The procedure, abridged: as §2
For assay [22], the system named is Pseudomonas aeruginosa. The assay is described as follows: Antibacterial activity against Pseudomonas aeruginosa MTCC 2453 after 24 hrs by well diffusion method. The following applies: MTCC 2453, 24 h. It counts as functional. The procedure, abridged: as §2
In assay [23] the test system is Bacillus subtilis. The assay is described as follows: Antibacterial activity against Bacillus subtilis MTCC 121 after 24 hrs by well diffusion method. It counts as functional. The following applies: MTCC 121, 24 h. In short, it runs like this: as §2
The test system of assay [24] is Micrococcus luteus. The assay can be described thus: Antibacterial activity against Micrococcus luteus MTCC 2470 after 24 hrs by well diffusion method. It counts as functional. As to conditions: MTCC 2470, 24 h. The procedure, abridged:
as §2

Setting [25] is: Homo sapiens, HeLa, read-out: IC50.
Setting [26] is: Homo sapiens, A549, read-out: IC50.
Setting [27] is: Homo sapiens, MCF7, read-out: IC50.
Setting [28] is: Homo sapiens, MDA-MB-231, read-out: IC50.

Values after ≈ are worked out from the molar mass of the structure shown.

Consider `OC(Cn1cncn1)(Cn1cncn1)c1ccc(F)cc1F` [FLUCONAZOLE], for which the MIC (usually the lowest concentration that inhibits growth of the organism) in assay [1] stood at 75 mg/L (≈ 245 µM); in [2], 75 mg/L (≈ 245 µM); in assay [3], 37.5 mg/L (≈ 122 µM); in assay [4], 37.5 mg/L (≈ 122 µM); in assay [5], 75 mg/L (≈ 245 µM); in assay [6] it was 37.5 mg/L (≈ 122 µM). Moreover, the MIC in assay [7] is 75 mg/L (≈ 245 µM); in assay [8] it was 150 mg/L (≈ 490 µM); in assay [9], 37.5 mg/L (≈ 122 µM); in [10], 18.8 mg/L (≈ 61.2 µM); in assay [11], 37.5 mg/L (≈ 122 µM); in assay [12], 75 mg/L (≈ 245 µM). The compound also returned an MIC in [13] of 37.5 mg/L (≈ 122 µM).

Regarding `NCC(O)CCCCCCCCCO` (stereo not drawn), the IC50 (commonly the concentration that gives 50% inhibition) is “Not Active” in assay [14] (mcf7), “Not Active” in assay [15] (mda-mb-231), 8.79 µM in assay [16] (setting [25]) and 16.2 µM in [17] (setting [26]).

`COC(=O)CCCCCCCCC(O)CN` (stereo not drawn): the concentration for half-maximal inhibition (IC50) in assay [14] (setting [27]) stood at 10.2 µM; in assay [15] (setting [28]), 29.8 µM; in assay [16] (setting [25]), 3.59 µM; in assay [17] (setting [26]), 7.89 µM.

Take `COc1cccc2c1C(=O)c1c(O)c3c(c(O)c1C2=O)C[C@@](O)(C(=O)CO)C[C@@H]3O[C@H]1C[C@H](N)[C@H](O)[C@H](C)O1` [DOXORUBICIN]: the half-maximal inhibitory concentration (IC50) came to 1.05 µM in assay [14] (setting [27]) and 0.5 µM in [15] (setting [28]).

On to `Clc1ccc(COC(Cn2ccnc2)c2ccc(Cl)cc2Cl)c(Cl)c1` (stereo not drawn) [MICONAZOLE], for which the MIC in assay [1], in [2], in assay [3], in assay [4], in assay [5] and in assay [6] was 9.37 mg/L (≈ 22.5 µM) each time. Besides, the MIC in assay [7], in [8], in [9], in assay [10], in assay [11] and in assay [12] was 9.37 mg/L (≈ 22.5 µM) in each case. This compound also displayed an MIC in assay [13] of 9.37 mg/L (≈ 22.5 µM).

On to `NCC(O)CCCCCCCCC(=O)O` (stereo not drawn), for which the concentration for half-maximal inhibition (IC50) result in [14] (mcf7), in assay [15] (mda-mb-231), in assay [16] (hela) and in [17] (a549) was “Not Active” each time.

In the case of `CCCCCCCCCC(O)CN` (stereo not drawn), the minimum inhibitory concentration (MIC) in [1], in assay [18], in assay [2], in assay [3], in assay [19] and in assay [4] was 18.8 mg/L (≈ 100 µM) throughout. Also, the MIC in [5], in assay [6], in assay [20], in assay [7], in assay [8] and in assay [21] was 18.8 mg/L (≈ 100 µM) throughout. For the same compound, the MIC in [22], in [23], in [9], in assay [24], in [10] and in [11] was 18.8 mg/L (≈ 100 µM) in each case. The MIC in assay [12] and in assay [13] was 18.8 mg/L (≈ 100 µM) in each case. For the same compound, the IC50 in assay [14] (setting [27]) is 3.88 µM; in assay [15] (setting [28]), 4.02 µM; in assay [16] (setting [25]), 4.36 µM; in [17] (setting [26]), 6.78 µM.

Turning to `CCCCCCCCCC(O)CNC(C)=O` (stereo not drawn), the half-maximal inhibitory concentration (IC50) result in assay [14] (mcf7), in assay [15] (mda-mb-231), in [16] (hela) and in [17] (a549) was “Not Active” throughout.
